# Shown are actives, neighbours in structure and some others; about 2.5% of the full set was active somewhere.
# Platelet DG rel: modulates dense granule release in human platelets; human platelet-rich plasma, SFLLRN dense granule ATP release, luminescence; inhibition, %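 (compounds screened at 7.5 µM in platelet-rich plasma)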; 300,000 compounds, 0.22% hits;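 active means mean replicate score, as percent of positive control, at or above 50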
# TRPC6 inhibitor: blocks the mouse TRPC6 cation channel. Q61143. B-score at 10 µM. HEK293-TRPC6, membrane potential dye, ACh-evoked depolarization; hits give low values. 310,000 compounds, 1.1% hits;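 active means B-score under library mean minus 3 SD, initial fluorescence not abnormally high, positive integrated signal ratio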;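 further: B-score derived from integrated fluorescence ratio over the kinetic read; more negative B-score means stronger inhibition of depolarization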
# TRPC4 block: blocks the mouse TRPC4 cation channel | Q9QUQ5 | HEK293 TRPC4beta/mu-opioid, DAMGO-evoked Fluo4 calcium flux; hits give low values | B-score at 10 µM | 300,000 compounds, 0.39% hits | AID 2247;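 active means B-score over 3 SD under the library average, no early fluorescence shift, positive overall ratio signal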
#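 Signal: kinetic Fluo4 fluorescence imaging of calcium influx. Material: stable TRPC4beta/mu-opioid receptor HEK293 cells. Probe or stimulus: DAMGO in two steps, submaximal then maximal.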
# TRPC4 agonist: activators of mouse TRPC4 channel | HEK293 TRPC4beta/mu-opioid, Fluo4 calcium fluorescence; hits give high values | B-score at 10 µM | 310,000 compounds, 0.49% hits | AID 2237;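 active means B-score above 5 SD of library B-scores, and initial fluorescence ratio not above library mean plus 5 SD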;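 further: positive B-score marks a calcium rise read as TRPC4 activation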
#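 system = HEK293 cells stably co-expressing mouse TRPC4beta and mu-opioid receptor | schedule = Fluo4 dye loading 45 min at room temperature, 110 s recording | measure = B-scored integrated calcium fluorescence ratio | signal = Fluo4 calcium-sensitive dye fluorescence, kinetic, 1 Hz baseline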
# TRPC6 activator: activates the mouse TRPC6 cation channel; Q61143; HEK293-TRPC6 membrane potential dye fluorescence; hits give high values; B-score at 10 µM; 310,000 compounds, 0.13% hits;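 active means B-score of the integrated fluorescence ratio above library mean plus 3 SD, and starting fluorescence ratio within library mean plus 5 SD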;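 further: higher score means more depolarization so channel activation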
# TRPC4 potent: allosterically enhances the mouse TRPC4 cation channel. Q9QUQ5. HEK293 TRPC4beta/mu-opioid, DAMGO EC20, Fluo-4 Ca2+ flux; hits give high values. B-score at 10 µM. 310,000 compounds, 0.42% hits. AID 2227;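 active means B-score of calcium response area above 5 SD of library B-scores, with initial fluorescence ratio within 5 SD of library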;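 further: B-score of integrated fluorescence ratio over time as area under calcium response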
# * hit, by the source's call; i = inactive; / = no result shown.
SMILES,Platelet DG rel,TRPC6 inhibitor,TRPC4 block,TRPC4 agonist,TRPC6 activator,TRPC4 potent
Cc1nc(C)n(CC(O)COc2ccc3c(c2)CCC3)n1 (configuration not stated),3,i,i,i,i,i
Cc1ccc(CN(C(=O)c2ccc(Cl)c([N+](=O)[O-])c2)C2CCS(=O)(=O)C2)o1 (configuration not stated),-4,i,i,i,i,i
NC(=O)c1cc(Br)cc(C2CCCCC2)c1O,0,i,i,i,i,i
Cc1ccc(S(=O)(=O)N2CCC(N3CCN(C)CC3)CC2)cc1Cl,3,i,i,i,i,35*
COc1ccc(-c2ccc(SC)nn2)cc1,57*,i,i,i,i,i
CCCCn1c(N)c(N(CC(C)C)C(=O)c2cc(Cl)nc3ccccc23)c(=O)[nH]c1=O,-8,i,i,i,i,i
O=C(Cn1nc2n(c1=O)-c1ccccc1SC2)N/N=C/c1cccnc1,-5,i,i,i,i,i
COc1ccc(NS(=O)(=O)c2cccc(C(=O)NCC(c3ccccc3)N(C)C)c2)cc1 (configuration not stated),2,i,i,i,i,i
CC(=O)Nc1ccc(/C=N/N2C(=O)NC(C)(c3ccc(OC(F)F)cc3)C2=O)cc1 (configuration not stated),8,i,i,95*,i,i
O=C(NCCCN1CCCC1)c1ccc(CS(=O)(=O)c2c(Cl)cccc2Cl)o1,4,i,i,i,i,i
COc1ccc(C2CC(c3ccccc3)Nc3nc(N)nn32)cc1 (configuration not stated),-2,i,i,i,i,i
COc1cc(O)oc1C=Nc1ccc(C(=O)O)cc1,70*,i,i,i,i,i
CC(C)Cc1csc(NC(=O)c2ccc(Cl)cc2)c1C(=O)O,2,i,i,48*,i,i
CCCCn1c(N)c(N(CCOC)C(=O)c2ccc(Cl)c(S(=O)(=O)N3CCCCC3)c2)c(=O)[nH]c1=O,-1,i,i,i,i,i
O=C(NC1CCS(=O)(=O)C1)c1ccc2c(c1)OCO2 (configuration not stated),-1,i,i,i,i,i
Cn1c(C(=O)NCCN2CCOCC2)cc2c(=O)n3ccccc3nc21,-10,i,i,i,i,i
CCOC(=O)C(CCCCCOc1ccc([N+](=O)[O-])cc1)C(=O)OCC,0,i,i,i,i,23*
CCc1ccccc1NC(=S)N(CCCN(C)C)Cc1cc2cc3c(cc2[nH]c1=O)OCO3,-3,i,-8*,i,i,i
COc1ccc(/C=C2\SC(=S)N(CC3CCCO3)C2=O)cc1 (configuration not stated),12,i,i,i,i,i
C/C(=N\NC(=O)COc1ccc(C)cc1C(C)C)c1ccc(-n2ccnc2)cc1,19,i,i,i,i,28*
CCOC(=O)C(CCCCCOc1ccccc1[N+](=O)[O-])C(=O)OCC,0,i,-6*,i,i,i
CCCCn1c(NC(=O)C2CCCCC2)nc2ccccc21,-2,i,i,i,i,13*
CCN(CC)S(=O)(=O)c1ccc2c(c1)nc(CCC(=O)O)n2C,60*,i,i,i,i,i
O=C(O)/C=C/c1cccc(NC(=O)c2ccccc2)c1,64*,i,i,i,i,i
CCc1cccc(CC)c1NC(=S)NCC(c1cccnc1)N(C)C (configuration not stated),-5,i,i,79*,i,i
SMILES,Platelet DG rel,TRPC6 inhibitor,TRPC4 block,TRPC4 agonist,TRPC6 activator,TRPC4 potent
CCn1cc[n+](C)c1P(c1ccccc1)c1ccccc1,6,i,-5*,51*,i,i
COc1ccc(S(=O)(=O)Nc2cccc(-c3ccc(N4CCCCCC4)nn3)c2)c(OC)c1,0,i,i,i,i,i
Cc1cc(C)cc(N(CC(=O)Nc2ccc(C)cc2Cl)S(=O)(=O)c2c(C)[nH]c(=O)[nH]c2=O)c1,-1,i,i,i,i,22*
CCN(CCCNC(=O)COc1cc(=O)n(CC)c2ccccc12)Cc1ccccc1,-1,i,i,i,i,i
N/C(=N\OC(=O)COc1ccc2ccccc2c1Br)c1ccncc1,2,-5*,i,i,i,i
N/C(=N\OC(=O)c1ccc2ccccc2c1)c1ccncc1,-4,i,i,i,i,i
Cc1cc(NC(=O)c2cnn3cccnc23)nn1CC(=O)Nc1cccnc1,13,i,i,51*,i,150*
O=C(Nc1ccccc1)C1=C[C@H](c2ccc(C(F)(F)F)cc2)C[C@H](OCc2ccc(CO)cc2)O1,-1,i,i,i,i,i
Cc1ccnc(N2CCC(C(=O)Nc3cccc(C(F)(F)F)c3)CC2)n1,11,i,i,i,i,i
CN(CC1CCCN(CCc2cccc(C(F)(F)F)c2)C1)C(=O)c1cc2ccccc2o1 (configuration not stated),-7,i,-8*,i,i,i
O=C(O)CCC(=O)N1CCN(c2ncccc2C(F)(F)F)CC1,-2,i,i,i,i,i
COc1ccccc1C(=O)NCC(c1cccnc1)N(C)C (configuration not stated),0,i,i,i,i,i
CC(C)c1c(O)nc(SCCN(C)C)[nH]c1=O,-3,i,i,i,i,35*
COCC1COS(=O)(=O)NC1(C)C (configuration not stated),-2,i,i,i,i,i
CC1CC(C)CN(CCCNC(=O)c2cn(C)c3ccc(S(=O)(=O)N4CCCC4)cc3c2=O)C1 (configuration not stated),-1,i,i,55*,i,i
Cc1cc(C)c2cc3c(N)c(C(=O)N4CCOCC4)sc3nc2c1,0,i,i,i,i,i
O=C(Nc1cccc(Cl)c1)NC1CCN(C2CCCCC2)C1 (configuration not stated),5,i,i,46*,i,i
CN(C)C(CNC(=O)CCc1c[nH]c2ccccc12)c1ccccc1 (configuration not stated),3,i,i,138*,i,i
Cc1[nH]n2c(=O)cc(-c3ccc([N+](=O)[O-])cc3)nc2c1-c1ccccc1,/,i,-5*,i,i,i
O=c1ccc(-c2ccc(S(=O)(=O)NCC3CCN(Cc4cccc(F)c4)CC3)s2)n[nH]1,-9,i,i,i,i,10*
Cc1cccn2c(=O)c3cc(C(=O)NCC4CCCO4)c(=N)n(C4CCCCC4)c3nc12 (configuration not stated),12,i,i,i,i,i

# Assay outcomes: PubChem BioAssay, several laboratories
